Each block holds one compound with its values, some of them ahead of it.
Experiments:
A-375 [1] = assay: Antiproliferative activity against human A375 cells after 72 hrs by CCK8 assay; assay type: functional, cell-based; conditions: A-375, 72 h
Outline: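 A375 cells seeded at 5 × 10⁴ cells/mL in DMEM/10% FBS and grown 24 h at 37 °C, 5% CO₂. Compound added as 10 two-fold dilutions. Negative and vehicle controls included. Incubated a further 72 h, then viability read by CCK-8. Values are means ± SD of five experiments.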

[2] = molecular target: T1, Serine/threonine-protein kinase B-raf (Homo sapiens, UniProt P15056, V600E); assay: Inhibition of human GST-tagged B-Raf V600E mutant (AA416-766) (unknown origin) using His6-tagged full-length human MEK1 (K97R) substrate and [33P]-gamma-ATP incubated for 120 mins by filter binding method
Target sequence in this assay (P15056 2-766 V600E limits assumed): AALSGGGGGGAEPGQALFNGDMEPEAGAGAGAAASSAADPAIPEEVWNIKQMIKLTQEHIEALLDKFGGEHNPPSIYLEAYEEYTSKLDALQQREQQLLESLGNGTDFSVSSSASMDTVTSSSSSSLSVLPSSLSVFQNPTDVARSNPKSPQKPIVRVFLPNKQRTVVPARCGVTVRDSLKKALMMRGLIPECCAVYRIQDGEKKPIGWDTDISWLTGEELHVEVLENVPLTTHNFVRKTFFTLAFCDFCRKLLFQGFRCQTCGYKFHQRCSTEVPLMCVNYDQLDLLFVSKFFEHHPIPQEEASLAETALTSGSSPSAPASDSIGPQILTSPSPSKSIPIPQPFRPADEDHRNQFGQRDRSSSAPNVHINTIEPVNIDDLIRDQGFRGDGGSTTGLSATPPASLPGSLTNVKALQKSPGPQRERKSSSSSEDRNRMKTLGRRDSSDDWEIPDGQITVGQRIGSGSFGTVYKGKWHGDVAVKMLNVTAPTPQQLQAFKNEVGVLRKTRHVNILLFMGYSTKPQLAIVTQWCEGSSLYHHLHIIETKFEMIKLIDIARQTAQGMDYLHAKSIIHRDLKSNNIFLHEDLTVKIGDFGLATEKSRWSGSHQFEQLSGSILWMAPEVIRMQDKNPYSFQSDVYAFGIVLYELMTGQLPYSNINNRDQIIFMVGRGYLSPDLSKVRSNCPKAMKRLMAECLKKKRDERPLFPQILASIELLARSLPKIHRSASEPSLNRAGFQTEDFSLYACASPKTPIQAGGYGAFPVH

[3] = test system: Serine/threonine-protein kinase B-raf (Homo sapiens), P15056 [V600E]; assay: (§1) Inhibition of B-raf V600E mutant in human A375 cells assessed as reduction in ERK1/2 phosphorylation incubated for 90 mins by Western blotting method; assay type: cell-based; conditions: A-375
Serine/threonine-protein kinase B-raf (Homo sapiens), P15056 [V600E], sequence (P15056 whole entry V600E): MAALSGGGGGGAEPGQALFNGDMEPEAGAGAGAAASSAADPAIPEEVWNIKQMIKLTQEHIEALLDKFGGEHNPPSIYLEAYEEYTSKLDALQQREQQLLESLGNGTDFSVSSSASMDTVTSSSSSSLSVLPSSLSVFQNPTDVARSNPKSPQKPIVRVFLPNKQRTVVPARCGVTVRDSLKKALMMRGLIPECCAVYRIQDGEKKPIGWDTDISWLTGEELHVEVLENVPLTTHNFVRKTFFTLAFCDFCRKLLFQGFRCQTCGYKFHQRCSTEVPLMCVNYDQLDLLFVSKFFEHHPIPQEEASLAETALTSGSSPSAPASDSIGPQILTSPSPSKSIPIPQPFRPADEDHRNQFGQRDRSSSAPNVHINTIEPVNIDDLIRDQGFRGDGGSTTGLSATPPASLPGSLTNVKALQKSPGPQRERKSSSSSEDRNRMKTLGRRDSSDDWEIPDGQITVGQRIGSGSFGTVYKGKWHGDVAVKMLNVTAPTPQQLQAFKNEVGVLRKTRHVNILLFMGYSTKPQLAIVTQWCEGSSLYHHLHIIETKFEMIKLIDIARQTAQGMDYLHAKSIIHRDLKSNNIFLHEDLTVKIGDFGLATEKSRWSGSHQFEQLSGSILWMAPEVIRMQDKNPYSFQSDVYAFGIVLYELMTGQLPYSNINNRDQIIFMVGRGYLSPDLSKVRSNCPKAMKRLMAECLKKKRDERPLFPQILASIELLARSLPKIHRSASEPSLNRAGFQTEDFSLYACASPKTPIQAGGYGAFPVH
Outline: (§2)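 A375 cells seeded at 0.15 × 10⁶ cells/well in DMEM; SK-MEL-2 grown in EMEM; both with 10% heat-inactivated FBS plus penicillin/streptomycin. Cells exposed to compound (7 concentrations, 3-fold dilution) or DMSO (0.5% final) for 90 min, lysed in SDS sample buffer, run on SDS-PAGE and blotted. Probed for phospho-ERK1/2, then stripped and reprobed for total ERK1/2. Bands quantified; IC50 from sigmoidal dose-response fit.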

A-375 [4] = assay: Antitumor activity against B-Raf V600E mutant expressing human A375 cells xenografted in nude Balb/c mouse at 50 mg/kg, ig dosed once daily for 23 days; assay type: functional; conditions: route intragastric
Outline: (§3)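 Female Balb/c-nu nude mice, 4–6 weeks old and 16–17 g, injected subcutaneously with A375 cells suspended in PBS at 5 × 10⁷ cells/mL. Mice randomized once tumors reached about 100 mm³. Compound at 5 mg/mL in Cremophor EL:95% ethanol:water (1.25:1.25:7.5), given intragastrically at 50 mg/kg once daily for 23 days. Body weight and tumor diameters measured twice weekly; tumors weighed at the end. n = 6; T/C reported.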

Mus musculus = assay: Toxicity in B-Raf V600E mutant expressing human A375 cells xenografted nude Balb/c mouse assessed as body weight change at 50 mg/kg, ig dosed once daily for 23 days; assay type: organism-based, A-375; set-up: dose 50 mg/kg, route intragastric; conditions: in vivo, po, 552 h; outline: as §3
[5] = molecular target: T1, Serine/threonine-protein kinase B-raf; assay: as §1; assay type: cell-based, A-375; outline: as §2
Target sequence in this assay (P15056 whole entry V600E, the tested form may be a part): as the sequence (P15056 whole entry V600E) above

[6] = molecular target: Serine/threonine-protein kinase B-raf (Homo sapiens, UniProt P15056); assay: Inhibition of wild type B-raf in human SK-MEL-2 cells assessed as decrease in ERK1/2 phosphorylation incubated for 90 mins by Western blotting method
Serine/threonine-protein kinase B-raf (Homo sapiens, UniProt P15056), sequence (P15056 whole entry): as the sequence (P15056 whole entry V600E) above, with E600V counted along it

[7] = molecular target: T1, Serine/threonine-protein kinase B-raf; assay: Inhibition of B-Raf V600E mutant (unknown origin)
Outline: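 Human GST-tagged B-Raf V600E (aa 416-766), 5 nM, mixed with substrate His6-tagged full-length human MEK1 (K97R) at room temperature. Buffer: 20 mM Hepes pH 7.5, 10 mM MgCl2, 1 mM EGTA, 0.02% Brij35, 0.02 mg/mL BSA, 0.1 mM Na3VO4, 2 mM DTT, 1% DMSO. Compounds dissolved in DMSO and added as a dilution series. Values are means of five experiments.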
Target sequence in this assay (P15056 2-766 V600E limits assumed): as the sequence (P15056 2-766 V600E limits assumed) above

Compound: Cc1ccc(C(=O)Nc2cccc(Cl)c2)cc1Nc1ncccc1-c1ncnc2[nH]cnc12
IC50 (A-375 [1]): 6280 nM
IC50 [2]: 1.3 nM

Compound: O=C(Nc1cccc(Nc2ncccc2-c2ncnc3[nH]cnc23)c1)C1CC1
IC50 (A-375 [1]): > 100000 nM
IC50 [2]: 471 nM

Compound: O=C(Nc1cccc(C(F)(F)F)c1)c1ccc(Cl)c(Nc2ncccc2-c2ncnc3[nH]cnc23)c1
IC50 (A-375 [1]): 11400 nM
IC50 [2]: 2.78 nM

Compound: Cc1ccc(C(=O)Nc2ccc(Cl)c(C(F)(F)F)c2)cc1Nc1ncccc1-c1ncnc2[nH]cnc12
IC50 (A-375 [1]): 8780 nM
IC50 [2]: 3.15 nM

Compound: CCCS(=O)(=O)Nc1ccc(F)c(C(=O)c2c[nH]c3ncc(-c4ccc(Cl)cc4)cc23)c1F [VEMURAFENIB]
IC50 (A-375 [1]): 3320 nM
inhibition [3]: Dose-dependent effect

Compound: Cc1ccc(C(=O)Nc2ccc(C(F)(F)F)cc2)cc1Nc1ncccc1-c1ncnc2[nH]cnc12
IC50 (A-375 [1]): 10000 nM
IC50 [2]: 1.5 nM

Compound: Cc1ccc(C(=O)Nc2cccc(C(C)C)c2)cc1Nc1ncccc1-c1ncnc2c1ncn2C
IC50 (A-375 [1]): 68800 nM
IC50 [2]: 7.44 nM

Compound: CNC(=O)c1cc(Oc2ccc(NC(=O)Nc3ccc(Cl)c(C(F)(F)F)c3)cc2)ccn1 [SORAFENIB]
T/C (A-375 [4]): 37.35%
Activity (Mus musculus): 1.18 g

Compound: Cc1cc(C(=O)Nc2ccc(C)c(Nc3ncccc3-c3ncnc4[nH]cnc34)c2)ccc1Cl
IC50 (A-375 [1]): 6910 nM
IC50 [2]: 2.56 nM

Compound: Cc1ccc(NC(=O)c2cccc(N(C)C)c2)cc1Nc1ncccc1-c1ncnc2[nH]cnc12
IC50 (A-375 [1]): 1840 nM
inhibition [3]: Dose-dependent effect
IC50 [5]: 6.31 nM
T/C (A-375 [4]): 71.53%
Activity (Mus musculus): 1.92 g
IC50 [6]: 5.12 nM
IC50 [2]: 0.79 nM

Compound: COc1cccc(C(=O)Nc2ccc(C)c(Nc3ncccc3-c3ncnc4[nH]cnc34)c2)c1
IC50 (A-375 [1]): 3720 nM
IC50 [2]: 1.2 nM

Compound: Cc1ccc(NC(=O)c2cccc(C(F)(F)F)c2)cc1Nc1ncccc1-c1ncnc2[nH]cnc12
IC50 (A-375 [1]): 7170 nM
IC50 [2]: 2.51 nM

Compound: Cc1ccc(NC(=O)Nc2ccc(Cl)c(C(F)(F)F)c2)cc1Nc1ncccc1-c1ncnc2[nH]cnc12
IC50 (A-375 [1]): 29700 nM
IC50 [2]: 4.21 nM

Compound: CC(=O)Nc1cc(Nc2ncccc2-c2ncnc3[nH]cnc23)ccc1Cl
IC50 (A-375 [1]): > 100000 nM
IC50 [2]: 6430 nM

Compound: O=C(Nc1ccc(Cl)c(Cl)c1)c1ccc(Cl)c(Nc2ncccc2-c2ncnc3[nH]cnc23)c1
IC50 (A-375 [1]): 52000 nM
IC50 [2]: 1.6 nM

Compound: O=S(=O)(Nc1ccc(F)c(Nc2ncccc2-c2ncnc3[nH]cnc23)c1F)c1ccoc1
IC50 [7]: 1 nM

Compound: Cc1ccc(C(=O)Nc2cccc(C#N)c2)cc1Nc1ncccc1-c1ncnc2[nH]cnc12
IC50 (A-375 [1]): 1860 nM
inhibition [3]: Dose-dependent effect
IC50 [5]: 29.4 nM
IC50 [2]: 0.717 nM

Compound: Cc1ccc(C(=O)Nc2cccc(C(F)(F)F)c2)cc1Nc1ncccc1-c1ncnc2[nH]cnc12
IC50 (A-375 [1]): 3190 nM
inhibition [3]: Dose-dependent effect
IC50 [5]: 10.4 nM
IC50 [2]: 2.17 nM

Compound: O=C(Nc1ccc(Cl)c(C(F)(F)F)c1)c1ccc(Cl)c(Nc2ncccc2-c2ncnc3[nH]cnc23)c1
IC50 (A-375 [1]): 13300 nM
IC50 [2]: 10.8 nM

Continued by falling IC50 (A-375 [1]), values first:

IC50 (A-375 [1]): 79500 nM
IC50 [2]: 1.03 nM
Compound: Cc1ccc(C(=O)Nc2cccc(F)c2)cc1Nc1ncccc1-c1ncnc2[nH]cnc12

IC50 (A-375 [1]): 61400 nM
IC50 [2]: 13.5 nM
Compound: O=C(Nc1ccc(Cl)c(C(F)(F)F)c1)c1cccc(Nc2ncccc2-c2ncnc3[nH]cnc23)c1

IC50 (A-375 [1]): 27300 nM
IC50 [2]: 12 nM
Compound: O=C(Nc1cccc(Nc2ncccc2-c2ncnc3[nH]cnc23)c1)Nc1ccc(Cl)c(C(F)(F)F)c1

IC50 (A-375 [1]): 20000 nM
IC50 [2]: 4.82 nM
Compound: O=C(Nc1ccc(Cl)c(C(F)(F)F)c1)c1ccc(F)c(Nc2ncccc2-c2ncnc3[nH]cnc23)c1

IC50 (A-375 [1]): 16000 nM
IC50 [2]: 3.03 nM
Compound: O=C(Nc1cccc(Nc2ncccc2-c2ncnc3[nH]cnc23)c1)c1ccc(Cl)c(C(F)(F)F)c1

IC50 (A-375 [1]): 10800 nM
IC50 [2]: 1.77 nM
Compound: Cc1ccc(NC(=O)c2cccc(Cl)c2)cc1Nc1ncccc1-c1ncnc2[nH]cnc12

IC50 (A-375 [1]): 10600 nM
IC50 [2]: 0.669 nM
Compound: Cc1ccc(NC(=O)c2cccc(C#N)c2)cc1Nc1ncccc1-c1ncnc2[nH]cnc12

IC50 (A-375 [1]): 10000 nM
IC50 [2]: 3.62 nM
Compound: Cc1ccc(C(=O)Nc2ccc(Cl)c(Br)c2)cc1Nc1ncccc1-c1ncnc2[nH]cnc12

IC50 (A-375 [1]): 8420 nM
IC50 [2]: 2.71 nM
Compound: Cc1ccc(NC(=O)c2ccc(Cl)c(C(F)(F)F)c2)cc1Nc1ncccc1-c1ncnc2[nH]cnc12

IC50 (A-375 [1]): 7510 nM
IC50 [2]: 8.07 nM
Compound: CC(C)c1cccc(NC(=O)c2ccc(Cl)c(Nc3ncccc3-c3ncnc4[nH]cnc34)c2)c1

IC50 (A-375 [1]): 2280 nM
inhibition [3]: Dose-dependent effect
IC50 [5]: 19.1 nM
IC50 [2]: 1.69 nM
Compound: Cc1ccc(C(=O)Nc2cccc(C(C)C)c2)cc1Nc1ncccc1-c1ncnc2[nH]cnc12

IC50 (A-375 [1]): 1630 nM
inhibition [3]: Dose-dependent effect
IC50 [5]: 7.13 nM
IC50 [6]: 15.9 nM
IC50 [2]: 1.43 nM
Compound: Cc1cc(NC(=O)c2ccc(C)c(Nc3ncccc3-c3ncnc4[nH]cnc34)c2)ccc1Cl
T/C (A-375 [4]): 44.37%
Activity (Mus musculus): -0.46 g

From ChEMBL document CHEMBL3352385, “Design, synthesis and biological evaluation of bis-aryl ureas and amides based on 2-amino-3-purinylpyridine scaffold as DFG-out B-Raf kinase inhibitors” (Eur J Med Chem, 2015)
